Laboratory results published in ChEMBL document CHEMBL1148981, “A phthalide with in vitro growth inhibitory activity from an oidiodendron strain” (J Nat Prod, 2004).

Key:
OVCAR-8 = assay: Cytotoxicity against human OVCAR8 cells; assay type: functional
In short: (§1)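 Growth inhibition read as GI50. Lines were run at one of two sites. At Cetek, cells grew in ATCC-recommended media and viability was read as CellTiter Blue resazurin reduction by fluorescence at 530/590. At NCI DTP, cells grew in RPMI 1640 with 5% FBS and 2 mM L-glutamine, and viability was read by TCA fixation and sulforhodamine B total-protein staining.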

U-937 = assay: Cytotoxicity against human U937 cells; assay type: functional; in short: as §1
RPMI-8226 = assay: Cytotoxicity against human RPMI8226 cells; assay type: functional; in short: as §1
BT-549 = assay: Cytotoxicity against human BT549 cells; assay type: functional; in short: as §1
MCF7 = assay: Cytotoxicity against human MCF7 cells; assay type: functional; in short: as §1
SK-MEL-28 = assay: Cytotoxicity against human SK-MEL-28 cells; assay type: functional; in short: as §1
MDA-MB-435 = assay: Cytotoxicity against human MDA-MB-435 cells; assay type: functional; in short: as §1
[1] = target: T1, RAC-alpha serine/threonine-protein kinase (Homo sapiens, UniProt P31749); assay: Inhibition of sulfhydryl-labeled human recombinant Akt1 expressed in baculovirus by affinity capillary electrophoresis assay
In short: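 Baculovirus-expressed human Akt1 was buffer-exchanged into 30 mM HEPES pH 7.5 with 0.1% Chaps and 150 mM NaCl. It was labeled with Fluorescein-5-EX succinimidyl ester (dye:protein 5:1) for 2 h on ice, quenched with β-mercaptoethanol and stored in 50% glycerol at -20 °C. Compound was titrated against labeled Akt1 by affinity capillary electrophoresis. IC50 is the mean of three experiments with SEM.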

U-251 = assay: Cytotoxicity against human U251 cells; assay type: functional; in short: as §1
OVCAR-3 = assay: Cytotoxicity against human OVCAR-3 cells; assay type: functional; in short: as §1
M14 = assay: Cytotoxicity against human M14 cells; assay type: functional; in short: as §1
[2] = target: T1, RAC-alpha serine/threonine-protein kinase; assay: Inhibition of sulfhydryl-labeled human recombinant Akt1 expressed in baculovirus assessed as phosphorylation of recombinant Bad protein by Western blotting
In short: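 Active recombinant Akt1 (50 nM final) was preincubated 5 min at room temperature with test agent in DMSO (1.4% final) in assay dilution buffer. Soluble Bad (1.2 µM final) and Mg-ATP solution were then added, followed by 30 min at 30 °C with agitation. Read-out was SDS-PAGE, PVDF transfer, anti-phospho-Bad (Ser112) with HRP secondary, chemiluminescence and densitometry. IC50 is the mean of three experiments.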

Jurkat = assay: Cytotoxicity against human Jurkat cells; assay type: functional; in short: as §1
NCI-H23 = assay: Cytotoxicity against human NCI-H23 cells; assay type: functional; in short: as §1
SNB-75 = assay: Cytotoxicity against human SNB75 cells; assay type: functional; in short: as §1
OVCAR-5 = assay: Cytotoxicity against human OVCAR5 cells; assay type: functional; in short: as §1
K562 = assay: Cytotoxicity against human K562 cells; assay type: functional; in short: as §1
HepG2 = assay: Cytotoxicity against human HepG2 cells; assay type: functional; in short: as §1
EKVX = assay: Cytotoxicity against human EKVX cells; assay type: functional; in short: as §1

T1 sequence (P31749 whole entry): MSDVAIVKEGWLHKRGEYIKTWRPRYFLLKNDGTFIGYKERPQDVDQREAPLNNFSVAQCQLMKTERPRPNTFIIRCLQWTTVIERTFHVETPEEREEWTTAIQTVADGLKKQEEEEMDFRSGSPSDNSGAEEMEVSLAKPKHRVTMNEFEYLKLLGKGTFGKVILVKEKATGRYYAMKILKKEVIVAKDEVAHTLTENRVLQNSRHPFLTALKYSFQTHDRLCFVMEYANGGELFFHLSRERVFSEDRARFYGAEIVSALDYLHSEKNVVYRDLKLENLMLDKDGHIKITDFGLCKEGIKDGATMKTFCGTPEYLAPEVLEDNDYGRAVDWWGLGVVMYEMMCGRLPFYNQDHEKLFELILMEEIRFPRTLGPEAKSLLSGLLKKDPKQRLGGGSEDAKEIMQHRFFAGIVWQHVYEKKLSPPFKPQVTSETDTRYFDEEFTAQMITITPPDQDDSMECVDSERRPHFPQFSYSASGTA

IC50 [1]: 19.7 µM
IC50 [2]: 30.4 µM
SMILES: CC1OC(=O)c2cc(O)c(O)c(O)c21 (centres undefined)
GI50 (OVCAR-8): 82 µM
GI50 (U-937): 60 µM
GI50 (RPMI-8226): 67 µM
GI50 (BT-549): 24 µM
GI50 (MCF7): > 100 µM
GI50 (SK-MEL-28): 37 µM
GI50 (MDA-MB-435): 85 µM
GI50 (U-251): > 100 µM
GI50 (OVCAR-3): > 100 µM
GI50 (M14): > 100 µM
GI50 (Jurkat): 20 µM
GI50 (NCI-H23): 87 µM
GI50 (SNB-75): 60 µM
GI50 (OVCAR-5): 74 µM
GI50 (K562): > 100 µM
GI50 (HepG2): > 100 µM
GI50 (EKVX): > 100 µM
